Assay results: ChEMBL document CHEMBL1125297, “Synthesis and biologic activity of 2'-fluoro-2-halo derivatives of 9-beta-D-arabinofuranosyladenine” (J Med Chem, 1992)

Tests used:
CCRF-CEM = assay: Compound was tested for cytotoxicity against CCRF-CEM cell lines; format: functional, cell-based; details: Homo sapiens
Outline: (§1)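 Cell-proliferation assay run against each named cell line. The value is the concentration that holds proliferation at 50% of untreated controls.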

L1210 = assay: Compound was tested for cytotoxicity against L1210 cell lines; format: functional, cell-based; details: Mus musculus; outline: as §1
HEp-2 = assay: Compound was tested for cytotoxicity against HEp-2 cell lines; format: functional, cell-based; details: Homo sapiens; outline: as §1
Mus musculus [1] = assay: Tumor-free survivors of P388 leukemia infected mice was measured after ip administration of 100 mg/kg in 3 mice; format: functional; details: route intraperitoneal
Outline: (§2)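 CD2F1 mice received 10⁶ P388 leukemia cells ip on day 0 and were then dosed ip in mg/kg per dose, at or below the LD10. Tumor-free survivors were scored among the treated group.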

Mus musculus [2] = assay: Log chance in viable tumor cells population was measured after intraperitoneal administration of 25 mg/kg; format: functional
Outline: (§3)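 CD2F1 mice were implanted ip with 10⁶ P388 leukemia cells on day 0, then treated ip. Doses are mg/kg per dose, kept at or below LD₁₀. Read-out is the log change in viable tumor cells from start to end of therapy, based on the median day of death among the animals that died.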

K562 = assay: Compound was tested for cytotoxicity against K562 cell lines; format: functional, cell-based; details: Homo sapiens; outline: as §1
Mus musculus [3] = assay: In Vivo increase in life span of dying mice implanted ip with 10E6 P388 leukemia, after ip administration of 100 mg/kg; format: functional; details: route intraperitoneal
Outline: (§4)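 CD2F1 mice implanted ip with 10⁶ P388 leukemia cells on day 0. Treatment ip, doses given as mg/kg per dose and kept at or below the LD10. Read-out is increase in life span against untreated controls.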

Mus musculus [4] = assay: Log chance in viable tumor cells population was measured after intraperitoneal administration of 100 mg/kg; format: functional; outline: as §3
Mus musculus [5] = assay: In Vivo increase in life span of dying mice implanted ip with 10E6 P388 leukemia, after ip administration of 25 mg/kg; format: functional; details: route intraperitoneal; outline: as §4
Mus musculus [6] = assay: Tumor-free survivors of P388 leukemia infected mice was measured after ip administration of 25 mg/kg in 6 mice; format: functional; details: route intraperitoneal; outline: as §2
Mus musculus [7] = assay: Tumor-free survivors of P388 leukemia infected mice was measured after ip administration of 30 mg/kg in 6 mice; format: functional; details: route intraperitoneal; outline: as §2
Mus musculus [8] = assay: Log change in viable tumor cells population was measured at end of therapy when compared to start of therapy at dose 200 mg/kg; format: functional; outline: as §3
Mus musculus [9] = assay: Tumor-free survivors of P388 leukemia infected mice was measured after ip administration of 50 mg/kg in 6 mice; format: functional; details: route intraperitoneal; outline: as §2
Mus musculus [10] = assay: Log change in viable tumor cells population was measured at end of therapy when compared to start of therapy at dose 50 mg/kg; format: functional; outline: as §3
Mus musculus [11] = assay: In Vivo increase in life span of dying mice implanted ip with 10E6 P388 leukemia, after ip administration of 50 mg/kg; format: functional; details: route intraperitoneal; outline: as §4
Mus musculus [12] = assay: In Vivo increase in life span of dying mice implanted ip with 10E6 P388 leukemia, after ip administration of 30 mg/kg; format: functional; details: route intraperitoneal; outline: as §4
Mus musculus [13] = assay: In Vivo increase in life span of dying mice implanted ip with 10E6 P388 leukemia, after ip administration of 200 mg/kg; format: functional; details: route intraperitoneal; outline: as §4
Mus musculus [14] = assay: Tumor-free survivors of P388 leukemia infected mice was measured after ip administration of 200 mg/kg in 6 mice; format: functional; details: route intraperitoneal; outline: as §2
Mus musculus [15] = assay: Log change in viable tumor cells population was measured at end of therapy when compared to start of therapy at dose 30 mg/kg; format: functional; outline: as §3
Mus musculus [16] = assay: Tumor-free survivors of P388 leukemia infected mice was measured after ip administration of 25 mg/kg in 5 mice; format: functional; details: route intraperitoneal; outline: as §2
Mus musculus [17] = assay: Tumor-free survivors of P388 leukemia infected mice was measured after ip administration of 200 mg/kg in 3 mice; format: functional; details: route intraperitoneal; outline: as §2
Mus musculus [18] = assay: Log chance in viable tumor cells population was measured after intraperitoneal administration of 200 mg/kg; format: functional; outline: as §3
Mus musculus [19] = assay: Tumor-free survivors of P388 leukemia infected mice was measured after ip administration of 20 mg/kg in 6 mice; format: functional; details: route intraperitoneal; outline: as §2
Mus musculus [20] = assay: In Vivo increase in life span of dying mice implanted ip with 10E6 P388 leukemia, after ip administration of 20 mg/kg; format: functional; details: route intraperitoneal; outline: as §4
Mus musculus [21] = assay: Log chance in viable tumor cells population was measured after intraperitoneal administration of 20 mg/kg; format: functional; outline: as §3
Mus musculus [22] = assay: Tumor-free survivors of P388 leukemia infected mice was measured after ip administration of 100 mg/kg in 5 mice; format: functional; details: route intraperitoneal; outline: as §2

SMILES | IC50 (CCRF-CEM) | IC50 (L1210) | IC50 (HEp-2) | IC50 (K562) | other results
Nc1nc(F)nc2c1ncn2[C@H]1C[C@H](O)[C@@H](CO)O1 | 200 nM | 900 nM | 200 nM |  | 
Nc1nc(F)nc2c1ncn2[C@@H]1O[C@H](CO)[C@@H](O)[C@@H]1F | 140 nM | 380 nM | 340 nM | 300 nM | Tumor free survivors (Mus musculus [1]): 0; Log change (Mus musculus [2]): -0.1; ILS at 100 mg/kg (Mus musculus [3]): 63%; Log change (Mus musculus [4]): -1.8; ILS at 25 mg/kg (Mus musculus [5]): 81%; Tumor free survivors (Mus musculus [6]): 0
Nc1nc(Cl)nc2c1ncn2[C@@H]1O[C@H](CO)[C@@H](O)[C@H]1O | 10000 nM | < 3000 nM | 3000 nM |  | 
Nc1nc(Br)nc2c1ncn2[C@@H]1O[C@H](CO)[C@@H](O)[C@H]1F | 20 nM | 260 nM | 220 nM | 50 nM | Tumor free survivors (Mus musculus [7]): 0; Log change (Mus musculus [8]): 0.1; Tumor free survivors (Mus musculus [9]): 0; Log change (Mus musculus [10]): 1.6; ILS at 50 mg/kg (Mus musculus [11]): 41%; ILS at 30 mg/kg (Mus musculus [12]): 100%; ILS at 200 mg/kg (Mus musculus [13]): 33%; Tumor free survivors (Mus musculus [14]): 0; Log change (Mus musculus [15]): -1
Nc1nc(Br)nc2c1ncn2[C@H]1C[C@H](O)[C@@H](CO)O1 | 20 nM | 900 nM | 20 nM |  | 
Nc1nc(Br)nc2c1ncn2C1O[C@H](CO)[C@@H](O)[C@H]1O (some centres not stated) |  | 3000 nM | 4000 nM |  | 
Nc1nc(Cl)nc2c1ncn2[C@H]1C[C@H](O)[C@@H](CO)O1 [CLADRIBINE] | 3 nM | 70 nM | 30 nM |  | 
Nc1nc(Cl)nc2c1ncn2[C@@H]1O[C@H](CO)[C@@H](O)[C@@H]1F [CLOFARABINE] | 50 nM | 230 nM | 12 nM | 3 nM | Tumor free survivors (Mus musculus [16]): 0; Log change (Mus musculus [2]): -2.8; Tumor free survivors (Mus musculus [17]): 0; Log change (Mus musculus [18]): -1.6; Tumor free survivors (Mus musculus [19]): 1; ILS at 20 mg/kg (Mus musculus [20]): 220%; ILS at 100 mg/kg (Mus musculus [3]): 38%; Log change (Mus musculus [21]): -6.6; Log change (Mus musculus [4]): -0.3; Tumor free survivors (Mus musculus [22]): 0; ILS at 25 mg/kg (Mus musculus [5]): 118%; ILS at 200 mg/kg (Mus musculus [13]): 59%
Nc1nc(F)nc2c1ncn2[C@@H]1O[C@H](CO)[C@@H](O)[C@@H]1O [FLUDARABINE] | 400 nM | 3000 nM | 9000 nM | 150 nM | 
